# Reference: ChEMBL document CHEMBL1629689, “Cross-resistance to nitro drugs and implications for treatment of human African trypanosomiasis” (Antimicrob Agents Chemother, 2010)
# Active and inactive are the calls of the source. No cut-off for these calls is given here.
# Key:
# Trypanosoma brucei [1] = assay: Antimicrobial activity against Trypanosoma brucei; type: functional, organism-based
# Method in brief: (§1)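 T. brucei bloodstream-form single-marker S427 (wild type) and cloned nifurtimox-resistant lines, cultured at 37°C in HMI9-T with 2.5 µg/ml G418. Growth inhibition measured, data corrected for background cell density and expressed as % of untreated cells. EC50 from a two-parameter fit with slope factor. At least three independent experiments; weighted means ± weighted SD.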
# Trypanosoma brucei [2] = assay: Antimicrobial activity against Trypanosoma brucei NfxR2; type: functional, organism-based; method in brief: as §1
# Trypanosoma brucei [3] = assay: Selectivity ratio of EC50 for Trypanosoma brucei NfxR1 to EC50 for Trypanosoma brucei; type: functional
# Method in brief: (§2)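 Resistance factor taken as EC50 for resistant cells divided by EC50 for wild-type S427 bloodstream T. brucei, both from the same in vitro growth-inhibition assay. EC50 values come from at least three independent experiments.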
# Trypanosoma brucei [4] = assay: Antimicrobial activity against Trypanosoma brucei NfxR1; type: functional, organism-based; method in brief: as §1
# Trypanosoma brucei [5] = assay: Selectivity ratio of EC50 for Trypanosoma brucei NfxR2 to EC50 for Trypanosoma brucei; type: functional; method in brief: as §2
# Trypanosoma brucei [6] = assay: animal or person; conditions: in Mus musculus, ip, 96 h
# [7] = test system: Trypanosoma brucei gambiense; assay: Antimicrobial activity against Trypanosoma brucei gambiense
# Trypanosoma brucei [8] = conditions: NfxR1, 100 mg/kg
# Trypanosoma brucei [9] = assay: Antimicrobial activity against Trypanosoma brucei wild type
# [10] = Cmax in NMRI mouse at 200 mg/kg, po after 15 mins; type: ADME, organism-based; set-up: dose 200 mg/kg, route oral; conditions: in vivo
# Method in brief: (§3)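 Single oral dose of 200 mg/kg to NMRI mice, vehicle 10% DMSO in peanut oil. Tail-vein blood (10 µl) taken into water at 0.25, 0.5, 1, 2, 4, 6 and 8 h. Samples extracted by acetonitrile protein precipitation with internal standard. Parent and sulfoxide and sulfone metabolites measured by UPLC-MS/MS (positive ESI, MRM). Triplicate measurements.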
# Trypanosoma brucei [11] = assay: Antimicrobial activity against Trypanosoma brucei NfxR1 infected in dosed NMRI administered QD for 3 days measured on day 6 by neubuaer hemocytometry
# Trypanosoma brucei [12] = assay: Antimicrobial activity against wild type Trypanosoma brucei infected NMRI assessed as cure rate at 50 mg/kg, QD for 3 days measured on day 6 by neubuaer hemocytometry
# Blood [13] = assay: Metabolic stability in blood of NMRI mouse assessed as accumulation of sulfoxide metabolite at 200 mg/kg, po measured after 2 hrs; type: ADME, organism-based; set-up: dose 200 mg/kg, route oral; conditions: in vivo; method in brief: as §3
# Trypanosoma brucei [14] = assay: Antimicrobial activity against Trypanosoma brucei NfxR1 infected in mouse assessed as decrease in parasitemia level at 200 mg/kg, QD for 3 days measured on day 60 by neubuaer hemocytometry
# Trypanosoma brucei [15] = assay: Antimicrobial activity against Trypanosoma brucei wild type; remark: listed apart in the source
# [16] = Fraction unbound in plasma of NMRI mouse at 200 mg/kg, po; type: ADME, organism-based; set-up: dose 200 mg/kg, route oral
# Trypanosoma brucei [17] = assay: Antimicrobial activity against wild type Trypanosoma brucei infected in dosed NMRI administered QD for 3 days measured on day 6 by neubuaer hemocytometry
# Blood [18] = assay: Metabolic stability in blood of NMRI mouse assessed as accumulation of sulfone metabolite at 200 mg/kg, po measured after 8 hrs; conditions: in vivo
EC50 (Trypanosoma brucei [1]) [µM],EC50 (Trypanosoma brucei [2]) [µM],EC50 (Trypanosoma brucei [4]) [µM],Compound,Ratio EC50 (Trypanosoma brucei [3]),Ratio EC50 (Trypanosoma brucei [5]),further results
30,155,154,O=C(Cn1ccnc1[N+](=O)[O-])NCc1ccccc1 [BENZNIDAZOLE],5,5,
> 500,> 500,> 500,Cc1ncc([N+](=O)[O-])n1CCO [METRONIDAZOLE],,,
1.4,21,18.4,Cn1c([N+](=O)[O-])cnc1COc1ccc([S+](C)[O-])cc1 (configuration not stated) [FEXINIDAZOLE SULFOXIDE],13,15,
0.31,3.7,3.7,NC(=O)N/N=C/c1ccc([N+](=O)[O-])o1 [NITROFURAZONE],12,12,
,,,CC1CS(=O)(=O)CCN1/N=C/c1ccc([N+](=O)[O-])o1 (configuration not stated) [NIFURTIMOX],,,ED50 (Trypanosoma brucei [6]): 36.7 mg/kg; ED99 (Trypanosoma brucei [6]): 128 mg/kg; EC50 [7]: 0.26 µM; inhibition (Trypanosoma brucei [8]): inactive; MIC (Trypanosoma brucei [9]): 15.2 µM
,,,CSc1ccc(OCc2ncc([N+](=O)[O-])n2C)cc1 [FEXINIDAZOLE],,,Cmax [10]: 961 ng/mL; ED50 (Trypanosoma brucei [11]): 171 mg/kg; Activity (Trypanosoma brucei [12]): 100%; Stability (Blood [13]): 40000 ng/mL; inhibition (Trypanosoma brucei [14]): inactive; MIC (Trypanosoma brucei [15]): 17.7 µM; fraction unbound [16]: 0.147; ED50 (Trypanosoma brucei [17]): 21 mg/kg
37.8,30.8,30.5,O=[N+]([O-])c1cn2c(n1)OC[C@@H](OCc1ccc(OC(F)(F)F)cc1)C2 [PRETOMANID],1,1,
16.4,11.5,11.9,NCCCC(N)(C(=O)O)C(F)F (configuration not stated) [EFLORNITHINE],1,1,
0.62,9.5,9.6,Cn1c([N+](=O)[O-])cnc1COc1ccc(S(C)(=O)=O)cc1 [FEXINIDAZOLE SULFONE],15,15,Stability (Blood [18]): 55000 ng/mL

Compound,EC50 (Trypanosoma brucei [1]) [µM],EC50 (Trypanosoma brucei [2]) [µM],EC50 (Trypanosoma brucei [4]) [µM],Ratio EC50 (Trypanosoma brucei [3]),Ratio EC50 (Trypanosoma brucei [5]),further results
N=C(N)c1ccc(OCCCCCOc2ccc(C(=N)N)cc2)cc1 [PENTAMIDINE],0.00095,0.0017,0.0026,3,2,
NC(=O)c1cc(N2CC2)c([N+](=O)[O-])cc1[N+](=O)[O-] [TRETAZICAR],0.54,10.2,8,15,19,
